# According to ChEMBL document CHEMBL4732250, “Investigations on substituted (2-aminothiazol-5-yl)(imidazo[1,2-a]pyridin-3-yl)methanones for the treatment of Alzheimer's disease” (Bioorg Med Chem, 2021):
# Active and inactive are the calls of the source. The calls are words filed in the database; no cut-off is given here.
# Key:
# Rattus norvegicus [1] = experiment: Antialzheimer activity against AlCl3-induced Sprague-Dawley rat assessed as improved in spatial working memory at 50 mg/kg, po for 7 to 28 days by elevated plus maze test; format: functional, organism-based; conditions: time 7-28 day
# [2] = Toxicity in AlCl3-induced Sprague-Dawley rat assessed as reduction in HGB level at 50 mg/kg, po after 28 days by automated haematology analyser; format: organism-based; conditions: in vivo, 672 h, time 28 day
# In short: (§1)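 On day 29 of the AlCl3 model (28 days of oral dosing), blood was drawn from the retro-orbital sinus under isoflurane into heparinized tubes. Haemoglobin and haematocrit were measured on a haematology analyser.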
# Rattus norvegicus [3] = experiment: Antiinflammatory activity in Sprague-Dawley rat chronic model of formalin-induced paw edema assessed as inhibition of rat paw edema at 50 mg/kg, po pre treated for 1 hr followed by formalin-stimulation and measured after 2 days by plethysmometeric method relative to control; format: functional; conditions: 48 h, time 2 day
# In short: (§2)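 Chronic paw edema. Oral pre-dose in 0.2% agar; after 1 h, 0.1 mL 2% formalin in saline injected into the left hind sub-plantar paw, repeated on 5 consecutive days. Paw volume by plethysmometer. % inhibition of edema size relative to disease control, days 1–5. n = 6, mean ± SEM, one-way ANOVA with Tukey's test.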
# [4] = Toxicity in AlCl3-induced Sprague-Dawley rat assessed as reduction in HCT level at 50 mg/kg, po after 28 days by automated haematology analyser; format: organism-based; conditions: in vivo, 672 h, time 28 day; in short: as §1
# Rattus norvegicus [5] = experiment: Antiinflammatory activity in Sprague-Dawley rat chronic model of formalin-induced paw edema assessed as inhibition of rat paw edema at 50 mg/kg, po pre treated for 1 hr followed by formalin-stimulation and measured after 3 days by plethysmometeric method relative to control; format: functional; conditions: 72 h, time 3 day; in short: as §2
# Rattus norvegicus [6] = experiment: Antiinflammatory activity in Sprague-Dawley rat acute model of carrageenan-induced paw edema assessed as inhibition of rat paw edema at 50 mg/kg, po pre treated for 1 hr followed by carrageenan-stimulation and measured after 3 hrs by plethysmometeric method relative to control; format: functional; conditions: time 4 hrs
# In short: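 SD rats of either sex, 150–200 g, n = 6, dosed orally in 0.2% agar suspension. After 1 h, 0.1 mL 1% carrageenan in saline injected into the left hind sub-plantar paw. Paw volume measured by mercury plethysmometer before and 3 h after injection. % edema inhibition calculated. Mean ± SEM.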
# Rattus norvegicus [7] = experiment: Antialzheimer activity against AlCl3-induced Sprague-Dawley rat assessed as improved in learning memory by measuring suppression of CAR at 50 mg/kg, po for 7 to 28 days by pole test; format: functional, organism-based; conditions: time 7-28 day
# In short: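 Cook's pole-climbing apparatus used for conditioned avoidance response with foot shock, in acquisition and test sessions. Rats received oral dosing in 0.2% agar plus AlCl3 4.2 mg/kg i.p. daily for 28 days. CAR was recorded on days 7, 14, 21 and 28. n = 6 per group.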
# Rattus norvegicus [8] = experiment: Antiinflammatory activity in Sprague-Dawley rat chronic model of formalin-induced paw edema assessed as inhibition of rat paw edema at 50 mg/kg, po pre treated for 1 hr followed by formalin-stimulation and measured after 1 day by plethysmometeric method relative to control; format: functional; conditions: 24 h; in short: as §2
# Rattus norvegicus [9] = experiment: Antialzheimer activity against AlCl3-induced Sprague-Dawley rat assessed as reduction in plaque formation in the cortex region at 50 mg/kg, po after 28 days by congo red staining based microscopic method; format: functional, organism-based; conditions: time 28.0 day
# In short: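 Cortical amyloid plaques in Congo red-stained brain sections viewed at 100X. Rats had 28 days of oral dosing in 0.2% agar plus AlCl3 4.2 mg/kg i.p.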
# [10] = Toxicity in AlCl3-induced Sprague-Dawley rat assessed as focal erosions in stomach at 50 mg/kg, po after 28 days by H and E staining based microscopic method; format: organism-based; conditions: in vivo, 672 h, time 28 day
# In short: (§3)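 Gastrointestinal damage in AlCl3-model rats, 28 days of oral dosing. Stomach and intestines were washed in cold PBS 0.01 M pH 7.4 and fixed 24 h in 10% neutral buffered formalin. After a 70% ethanol wash, haemorrhagic damage was measured by digital vernier caliper for the lesion index. HE-stained sections examined microscopically.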
# Rattus norvegicus [11] = experiment: Antialzheimer activity against AlCl3-induced Sprague-Dawley rat assessed as improved in working memory at 50 mg/kg, po for 7 to 28 days by Y maze test; format: functional, organism-based; conditions: time 7-28 day
# In short: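 Y-maze: rats trained for 5 consecutive days. Arm entries recorded; SAP = total entries minus two; % alteration = actual ÷ maximum alteration × 100. Assessed on days 7, 14, 21 and 28 of daily oral dosing in 0.2% agar plus AlCl3 4.2 mg/kg i.p. n = 6, two-way ANOVA with Tukey's test.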
# Rattus norvegicus [12] = experiment: Antiinflammatory activity in Sprague-Dawley rat chronic model of formalin-induced paw edema assessed as inhibition of rat paw edema at 50 mg/kg, po pre treated for 1 hr followed by formalin-stimulation and measured after 5 day by plethysmometeric method relative to control; format: functional; conditions: 120 h; in short: as §2
# Rattus norvegicus [13] = experiment: Antialzheimer activity against AlCl3-induced Sprague-Dawley rat assessed as reduction in brain LPO activity at 50 mg/kg, po after 28 days by UV-VIS spectrophotometric method; format: functional, organism-based; conditions: time 28.0 day
# In short: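 Brain LPO as MDA by the TBA reaction. AlCl3 model: oral dosing in 0.2% agar for 28 days plus AlCl3 4.2 mg/kg i.p. daily. Day-29 brains were homogenized in HBSS pH 7.4 and the pellet resuspended. Reaction with SDS, acetic acid pH 3.5 and TBA at 95 °C for 1 h, then n-butanol:pyridine extraction. Read at 532 nm, extinction coefficient applied, per gram organ. n = 6.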
# Rattus norvegicus [14] = experiment: Antiinflammatory activity in Sprague-Dawley rat chronic model of formalin-induced paw edema assessed as inhibition of rat paw edema at 50 mg/kg, po pre treated for 1 hr followed by formalin-stimulation and measured after 4 days by plethysmometeric method relative to control; format: functional; conditions: 96 h, time 4 day; in short: as §2
# [15] = Toxicity in AlCl3-induced Sprague-Dawley rat assessed as focal erosions in intestine at 50 mg/kg, po after 28 days by H and E staining based microscopic method; format: organism-based; conditions: in vivo, 672 h, time 28 day; in short: as §3
# [16] = Toxicity in AlCl3-induced Sprague-Dawley rat assessed as intestine lesion at 50 mg/kg, po after 28 days by H and E staining based microscopic method; format: organism-based; conditions: in vivo, 672 h, time 28 day; in short: as §3
# Rattus norvegicus [17] = experiment: Antialzheimer activity against AlCl3-induced Sprague-Dawley rat assessed as reduction in hippocampal neuronal degeneration at 50 mg/kg, po after 28 days by H and E staining based microscopic method; format: functional, organism-based; conditions: time 28.0 day
# In short: (§4)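 Hippocampal neuronal degeneration. After 28 days of oral dosing in 0.2% agar with daily AlCl3 4.2 mg/kg i.p., brain sections were HE-stained and hippocampal regions examined at 100X.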
# [18] = Toxicity in AlCl3-induced Sprague-Dawley rat assessed as stomach lesion at 50 mg/kg, po after 28 days by H and E staining based microscopic method; format: organism-based; conditions: in vivo, 672 h, time 28 day; in short: as §3
# Rattus norvegicus [19] = experiment: Antialzheimer activity against AlCl3-induced Sprague-Dawley rat assessed as change in brain SODactivity at 50 mg/kg, po after 28 days; format: functional, organism-based; conditions: time 28.0 day
# In short: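 Brain SOD activity. Rats were dosed orally for 28 days in 0.2% agar suspension, each followed by AlCl3 4.2 mg/kg i.p. Brains were taken on day 29, washed in saline and homogenized in chilled 50 mM Tris pH 8.2. Triton X-100 treatment at 4 °C, 30 min, then centrifugation. Pyrogallol was added and A420 read at 0 and 9 min, per gram fresh tissue. n = 6.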
# [20] = Toxicity in AlCl3-induced Sprague-Dawley rat assessed as reduction in serum albumin level at 50 mg/kg, po after 28 days by automated analyser; format: organism-based; conditions: in vivo, 672 h, time 28 day
# In short: (§5)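 Under isoflurane, retro-orbital blood was collected into non-heparinized tubes after the 28-day AlCl3 model with oral dosing. Serum % albumin and total protein were measured on an automated clinical chemistry analyser.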
# [21] = Toxicity in AlCl3-induced Sprague-Dawley rat assessed as stomach lesion index at 5 mg/kg, po after 28 days by H and E staining based microscopic method; format: organism-based; conditions: in vivo, 672 h, time 28 day; in short: as §3
# [22] = Toxicity in AlCl3-induced Sprague-Dawley rat assessed as reduction in serum albumin level at 5 mg/kg, po after 28 days by automated analyser; format: organism-based; conditions: in vivo, 672 h, time 28 day; in short: as §5
# [23] = Toxicity in AlCl3-induced Sprague-Dawley rat assessed as intestine lesion index at 5 mg/kg, po after 28 days by H and E staining based microscopic method; format: organism-based; conditions: in vivo, 672 h, time 28 day; in short: as §3
# Rattus norvegicus [24] = experiment: Antialzheimer activity against AlCl3-induced Sprague-Dawley rat assessed as reduction in hippocampal neuronal degeneration at 5 mg/kg, po after 28 days by H and E staining based microscopic method; format: functional, organism-based; conditions: time 28.0 day; in short: as §4
# [25] = Toxicity in AlCl3-induced Sprague-Dawley rat assessed as reduction in HGB level at 5 mg/kg, po after 28 days by automated haematology analyser; format: organism-based; conditions: in vivo, 672 h, time 28 day; in short: as §1
# [26] = Toxicity in AlCl3-induced Sprague-Dawley rat assessed as reduction in total protein level at 5 mg/kg, po after 28 days by automated analyser; format: organism-based; conditions: in vivo, 672 h, time 28 day; in short: as §5
# [27] = Toxicity in AlCl3-induced Sprague-Dawley rat assessed as reduction in HCT level at 5 mg/kg, po after 28 days by automated haematology analyser; format: organism-based; conditions: in vivo, 672 h, time 28 day; in short: as §1
structure (smiles),measurement,setting,value
Cc1ccn2c(C(=O)c3sc(N)nc3N(C)C)cnc2c1,Activity,Rattus norvegicus [1],Active
same,Activity,[2],Non-Toxic
same,inhibition in vivo at 50 mg/kg,Rattus norvegicus [3],67%
same,Activity,[4],Non-Toxic
same,inhibition in vivo at 50 mg/kg,Rattus norvegicus [5],65%
same,inhibition in vivo at 50 mg/kg,Rattus norvegicus [6],85%
same,Activity,Rattus norvegicus [7],Active
same,inhibition in vivo at 50 mg/kg,Rattus norvegicus [8],58%
same,Activity,Rattus norvegicus [9],Active
same,Activity,[10],Non-Toxic
same,Activity,Rattus norvegicus [11],Active
same,inhibition in vivo at 50 mg/kg,Rattus norvegicus [12],63%
same,Activity,Rattus norvegicus [13],Active
same,inhibition in vivo at 50 mg/kg,Rattus norvegicus [14],60%
same,Activity,[15],Non-Toxic
same,Activity,[16],Non-Toxic
same,Activity,Rattus norvegicus [17],Active
same,Activity,[18],Non-Toxic
same,Activity,Rattus norvegicus [19],Active
same,Activity,[20],Non-Toxic
Cc1ccn2c(C(=O)c3sc(N)nc3-c3ccccc3)cnc2c1,inhibition in vivo at 50 mg/kg,Rattus norvegicus [6],26%
Cc1cnc(NC(=O)C2=C(O)c3ccccc3S(=O)(=O)N2C)s1 [MELOXICAM],Activity_index,[21],12.19 mm
same,Activity,[22],Non-Toxic
same,Activity_index,[23],29.15 mm
same,Activity,Rattus norvegicus [24],Active
same,Activity,[25],Toxic
same,Activity,[26],Toxic
same,Activity,[27],Toxic
Cc1ccc2ncc(C(=O)c3sc(N)nc3N(C)C)n2c1,inhibition in vivo at 50 mg/kg,Rattus norvegicus [6],23%
Cc1nc(N)sc1C(=O)c1cnc2ccccn12,inhibition in vivo at 50 mg/kg,Rattus norvegicus [6],53%
